Measured values reported in ChEMBL document CHEMBL3112397, “Antitrypanosomal structure-activity-relationship study of synthetic cynaropicrin derivatives” (Bioorg Med Chem Lett, 2014).

What was measured:
[1] = Selectivity index, ratio of IC50 for rat L6 cells to IC50 for Trypanosoma brucei rhodesiense STIB 900; assay type: toxicity, cell-based; details: read-out: Ratio IC50
Procedure, shortened: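 SI was calculated as IC50 in L6 cells divided by IC50 against T. b. rhodesiense, with both values from the Alamar Blue assays.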

L6 = experiment: Cytotoxicity against rat L6 cells after 70 hrs by alamar blue assay; assay type: cell-based; details: L6, 70 h
Procedure, shortened: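 Rat skeletal myoblasts (L6) were kept in RPMI 1640 with L-glutamine, 5.95 g/L HEPES, 2 g/L NaHCO3 and 10% FBS at 37 °C in 5% CO2, seeded at 4000 cells/well, then given fresh medium 24 h later with or without serial threefold drug dilutions. Podophyllotoxin served as reference. After 70 h, Alamar Blue was added for 2 h more and read at ex 536/em 588 nm. IC50 came from sigmoidal curves, ≥3 independent repeats.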

[2] = system: Trypanosoma brucei rhodesiense; experiment: Antitrypanosomal activity against bloodstream form of Trypanosoma brucei rhodesiense STIB 900 after 70 hrs by alamar blue assay; assay type: functional, organism-based; details: STIB 900, 70 h
Procedure, shortened: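 T. b. rhodesiense STIB 900 bloodstream forms were grown at 37 °C in humidified 5% CO2 in MEM with Earle's salts plus 0.2 mM 2-mercaptoethanol, 1 mM sodium pyruvate, 0.5 mM hypoxanthine and 15% heat-inactivated horse serum. Serial threefold dilutions were tested with Alamar Blue read-out (ex 536/em 588 nm). IC50 was taken from sigmoidal growth-inhibition curves over at least three independent repeats (mean ± SEM).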

Structure (SMILES)	selectivity ratio [1]	IC50 (L6)	IC50 [2]
C=C1C(=O)O[C@@H]2[C@H]3C(=C)[C@@H](OCOC)C[C@H]3C(=C)C[C@H](O)[C@@H]12	0.4	860 nM	2210 nM
C=C(C)C(=O)O[C@H]1CC(=C)[C@@H]2C[C@H](OCOC)C(=C)[C@@H]2[C@H]2OC(=O)C(=C)[C@@H]21	0.9	300 nM	340 nM
C=C(C)C(=O)O[C@H]1CC(=C)[C@@H]2C[C@H](O)C(=C)[C@@H]2[C@H]2OC(=O)C(=C)[C@@H]21 [AGUERIN B]	1.9	330 nM	170 nM
C=C(COCOC)C(=O)O[C@H]1CC(=C)[C@@H]2C[C@H](OCOC)C(=C)[C@@H]2[C@H]2OC(=O)C(=C)[C@@H]21	0.4	170 nM	480 nM
C=C1C(=O)O[C@@H]2[C@H]3C(=C)[C@@H](O)C[C@H]3C(=C)C[C@H](O)[C@@H]12 [DESACYLCYNAROPICRIN]	1	4940 nM	4920 nM
C=C(COC(C)=O)C(=O)O[C@H]1CC(=C)[C@@H]2C[C@H](OC(C)=O)C(=C)[C@@H]2[C@H]2OC(=O)C(=C)[C@@H]21	2.3	4940 nM	2130 nM
C=C(CO)C(=O)O[C@H]1CC(=C)[C@@H]2C[C@H](O)C(=C)[C@@H]2[C@H]2OC(=O)C(=C)[C@@H]21 [CYNAROPICRIN]	7.8	2190 nM	280 nM
C=C(COC(C)=O)C(=O)O[C@H]1CC(=C)[C@@H]2C[C@H](O)C(=C)[C@@H]2[C@H]2OC(=O)C(=C)[C@@H]21	3.4	6390 nM	1860 nM
